According to ChEMBL document CHEMBL1124770, “Synthesis and pharmacological evaluation of amino, azido, and nitrogen mustard analogues of 10-substituted cannabidiol and 11- or 12-substituted delta 8-tetrahydrocannabinol” (1990):

Columns and labels:
Format in all cases: functional
Mus musculus [1] = assay: Evaluated for reduction in spontaneous locomotor activity in mice at a dose of 3 mg/Kg
Outline: (§1)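 Tail-vein injection in mice (0.1 mL/10 g; ethanol/emulphor/saline 1:1:18). Spontaneous locomotor activity counted as counts/10 min, per previously reported methods. Daily vehicle and Δ9-THC positive controls. Mean ± SEM; ANOVA with Dunnett's t test, p < 0.05 two-tailed.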

Mus musculus [2] = assay: Tail-flick latency was determined at a concentration of 0 mg/Kg.
Outline: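 Antinociception in mice by tail-flick latency (s), per previously reported methods, after tail-vein injection (0.1 mL/10 g) in ethanol/emulphor/saline (1:1:18). Vehicle and Δ9-THC controls run daily. Mean ± SEM; ANOVA with Dunnett's t test, p < 0.05 two-tailed.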

Mus musculus [3] = assay: Evaluated for catalepsy activity in mice and percentage immobility was determined at a concentration of 5 mg/Kg.
Outline: (§2)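 Mice, single tail-vein injection (0.1 mL/10 g) in ethanol/emulphor/saline (1:1:18). Catalepsy scored by ring test as % immobility, per previously reported methods. Vehicle and Δ9-THC positive-control groups run in each daily experiment. Mean ± SEM; ANOVA with Dunnett's t test versus control, p < 0.05 two-tailed.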

Mus musculus [4] = assay: Evaluated for hypothermic activity in mice at a dose of 5 mg/Kg.
Outline: (§3)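 Mice dosed by tail-vein injection (0.1 mL/10 g) in ethanol/emulphor/saline (1:1:18). Body temperature change (°C) measured by previously reported methods. Vehicle and Δ9-THC positive controls run each day. Mean ± SEM; ANOVA with Dunnett's t test versus control, p < 0.05 two-tailed.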

Mus musculus [5] = assay: Evaluated for reduction in spontaneous locomotor activity in mice at a dose of 5 mg/Kg; outline: as §1
Mus musculus [6] = assay: Tail-flick latency was determined at a concentration of 3 mg/Kg.
Outline: (§4)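 Mice, drug suspended in ethanol/emulphor/saline (1:1:18) and given by tail-vein injection (0.1 mL/10 g). Antinociception measured as tail-flick latency (s). Vehicle and Δ9-THC positive controls run in each daily experiment. Data given as mean ± SEM. ANOVA with Dunnett's t test against control, p < 0.05 (two-tailed).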

Mus musculus [7] = assay: Evaluated for hypothermic activity in mice at a dose of 3 mg/Kg.; outline: as §3
Mus musculus [8] = assay: Evaluated for catalepsy activity in mice and percentage immobility was determined at a concentration of 3 mg/kg.; outline: as §2
Mus musculus [9] = assay: Evaluated for hypothermic activity in mice at a dose of 0 mg/Kg.; outline: as §3
Mus musculus [10] = assay: Tail-flick latency was determined at a concentration of 5 mg/Kg.; outline: as §4
Mus musculus [11] = assay: Evaluated for catalepsy activity in mice and percentage immobility was determined at a concentration of 0 mg/Kg.; outline: as §2
Mus musculus [12] = assay: Evaluated for reduction in spontaneous locomotor activity in mice, at a dose of 0 mg/Kg; outline: as §1
Mus musculus [13] = assay: Evaluated for reduction in spontaneous locomotor activity in mice at a dose of 50 mg/Kg; outline: as §1
Mus musculus [14] = assay: Evaluated for hypothermic activity in mice at a dose of 50 mg/Kg.; outline: as §3
Mus musculus [15] = assay: Tail-flick latency was determined at a concentration of 0 ug/Kg administered intraventricularly
Outline: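 Tail-flick latency (s) in mice after intraventricular injection (5 μL) of ethanol/emulphor/saline (1:1:18) vehicle, measured by previously reported methods. Mean ± SEM; ANOVA with Dunnett's t test, p < 0.05 two-tailed.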

Mus musculus [16] = assay: Tail-flick latency was determined at a concentration of 50 mg/Kg.; outline: as §4
Mus musculus [17] = assay: Evaluated for reduction in spontaneous locomotor activity in mice at a dose of 150 ug/Kg administered intraventricularly
Outline: (§5)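 Mice given intraventricular injection of 5 μL in ethanol/emulphor/saline (1:1:18). Spontaneous locomotor activity recorded as counts/10 min by previously reported methods, alongside vehicle and Δ9-THC controls. Mean ± SEM; ANOVA with Dunnett's t test, p < 0.05 two-tailed.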

Mus musculus [18] = assay: Tail-flick latency was determined at a concentration of 150 ug/Kg administered intraventricularly
Outline: (§6)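 Mice, injected intraventricularly in 5 μL of ethanol/emulphor/saline (1:1:18) vehicle. Doses given as μg amounts. Antinociception read as tail-flick latency (s), alongside vehicle control. Values reported as mean ± SEM. ANOVA with Dunnett's t test versus control, significance at p < 0.05 (two-tailed).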

Mus musculus [19] = assay: Evaluated for reduction in spontaneous locomotor activity in mice, at a dose of 0 ug/Kg administered intraventricularly; outline: as §5
Mus musculus [20] = assay: Evaluated for hypothermic activity in mice at a dose of 150 ug/Kg administered intraventricularly
Outline: (§7)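 Intraventricular injection in mice, 5 μL volume, in ethanol/emulphor/saline (1:1:18) vehicle. Change in body temperature (°C) recorded by previously reported methods, with vehicle and Δ9-THC controls. Mean ± SEM; ANOVA with Dunnett's t test versus control, p < 0.05 two-tailed.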

Mus musculus [21] = assay: Evaluated for catalepsy activity in mice and percentage immobility was determined at a concentration of 50 mg/Kg.; outline: as §2
Mus musculus [22] = assay: Evaluated for hypothermic activity in mice at a dose of 0 ug/Kg administered intraventricularly; outline: as §7
Mus musculus [23] = assay: Evaluated for reduction in spontaneous locomotor activity in mice at a dose of 10 mg/Kg; outline: as §1
Mus musculus [24] = assay: Evaluated for hypothermic activity in mice at a dose of 10 mg/Kg.; outline: as §3
Mus musculus [25] = assay: Tail-flick latency was determined at a concentration of 10 mg/Kg.; outline: as §4
Mus musculus [26] = assay: Evaluated for catalepsy activity in mice and percentage immobility was determined at a concentration of 30 mg/Kg.; outline: as §2
Mus musculus [27] = assay: Evaluated for catalepsy activity in mice and percentage immobility was determined at a concentration of 0.3 mg/Kg.; outline: as §2
Mus musculus [28] = assay: Evaluated for reduction in spontaneous locomotor activity in mice, at a dose of 30 mg/Kg; outline: as §1
Mus musculus [29] = assay: Evaluated for hypothermic activity in mice at a dose of 30 mg/Kg.; outline: as §3
Mus musculus [30] = assay: Tail-flick latency was determined at a concentration of 100 ug/Kg administered intraventricularly
Mus musculus [31] = assay: Evaluated for reduction in spontaneous locomotor activity in mice, at a dose of 100 ug/Kg administered intraventricularly; outline: as §5
Mus musculus [32] = assay: Tail-flick latency was determined at a concentration of 0.3 mg/Kg.; outline: as §4
Mus musculus [33] = assay: Evaluated for reduction in spontaneous locomotor activity in mice, at a dose of 150 ug/Kg administered intraventricularly; outline: as §5
Mus musculus [34] = assay: Evaluated for hypothermic activity in mice at a dose of 6 mg/Kg.; outline: as §3
Mus musculus [35] = assay: Evaluated for hypothermic activity in mice at a dose of 100 ug/Kg administered intraventricularly; outline: as §7
Mus musculus [36] = assay: Evaluated for reduction in spontaneous locomotor activity in mice, at a dose of 50 ug/Kg administered intraventricularly; outline: as §5
Mus musculus [37] = assay: Tail-flick latency was determined at a concentration of 6 mg/Kg.; outline: as §4
Mus musculus [38] = assay: Tail-flick latency was determined at a concentration of 50 ug/Kg administered intraventricularly; outline: as §6
Mus musculus [39] = assay: Evaluated for reduction in spontaneous locomotor activity in mice at a dose of 0.3 mg/Kg; outline: as §1
Mus musculus [40] = assay: Tail-flick latency was determined at a concentration of 30 mg/Kg.; outline: as §4
Mus musculus [41] = assay: Evaluated for reduction in spontaneous locomotor activity in mice, at a dose of 6 mg/Kg; outline: as §1
Mus musculus [42] = assay: Evaluated for hypothermic activity in mice at a dose of 0.3 mg/Kg.; outline: as §3
Mus musculus [43] = assay: Evaluated for hypothermic activity in mice at a dose of 50 ug/Kg administered intraventricularly; outline: as §7
Mus musculus [44] = assay: Evaluated for catalepsy activity in mice and percentage immobility was determined at a concentration of 6 mg/Kg.; outline: as §2
Mus musculus [45] = assay: Evaluated for catalepsy activity in mice and percentage immobility was determined at a concentration of 3 mg/Kg.; outline: as §2
Mus musculus [46] = assay: Evaluated for reduction in spontaneous locomotor activity in mice, at a dose of 3 mg/Kg; outline: as §1

## CCCCCc1cc(O)c2c(c1)OC(C)(CNCC)[C@@H]1CC=C(C)CC21 (some centres not stated)
Mus musculus [1]
  Spont activity: 35 Counts 10min-1
Mus musculus [2]
  Tail flick latency: 1 s
Mus musculus [3]
  Immobility: 16%
Mus musculus [4]
  Temperature: -0.7 °C
Mus musculus [5]
  Spont activity: 35 Counts 10min-1
Mus musculus [6]
  Tail flick latency: <2.8 s
Mus musculus [7]
  Temperature: -1.5 °C
Mus musculus [8]
  Immobility: 20%
Mus musculus [9]
  Temperature: -0.9 °C
Mus musculus [10]
  Tail flick latency: 2.2 s
Mus musculus [11]
  Immobility: 13%
Mus musculus [12]
  Spont activity: 52 Counts 10min-1

## CCCCCc1cc(O)c2c(c1)OC(C)(C)[C@@H]1CC=C(CN(CCCl)CCCl)CC21 (some centres not stated)
Mus musculus [2]
  Tail flick latency: 0.7 s
Mus musculus [13]
  Spont activity: <27 Counts 10min-1
Mus musculus [14]
  Temperature: <-3.8 °C
Mus musculus [15]
  Tail flick latency: 0.2 s
Mus musculus [16]
  Tail flick latency: -0.6 s
Mus musculus [17]
  Spont activity: 70 Counts 10min-1
Mus musculus [18]
  Tail flick latency: 0 s
Mus musculus [19]
  Spont activity: 87 Counts 10min-1
Mus musculus [9]
  Temperature: -0.8 °C
Mus musculus [11]
  Immobility: 4%
Mus musculus [12]
  Spont activity: 56 Counts 10min-1
Mus musculus [20]
  Temperature: -1.7 °C
Mus musculus [21]
  Immobility: <24%
Mus musculus [22]
  Temperature: -1.5 °C

## CCCCCc1cc(OC(C)=O)c2c(c1)OC(C)(C)[C@@H]1CC=C(CN(CCCl)CCCl)CC21.Cl (some centres not stated)
Mus musculus [2]
  Tail flick latency: 0.5 s
Mus musculus [13]
  Spont activity: 26 Counts 10min-1
Mus musculus [14]
  Temperature: <-3.3 °C
Mus musculus [16]
  Tail flick latency: 0.6 s
Mus musculus [9]
  Temperature: -1.8 °C
Mus musculus [11]
  Immobility: 4%
Mus musculus [12]
  Spont activity: 51 Counts 10min-1
Mus musculus [21]
  Immobility: <31%

## CCCCCc1cc(O)c2c(c1)OC(C)(C)[C@@H]1CC=C(CNCC)CC21.Cl (some centres not stated)
Mus musculus [23]
  Spont activity: 54 Counts 10min-1
Mus musculus [2]
  Tail flick latency: 0.5 s
Mus musculus [24]
  Temperature: <-3.8 °C
Mus musculus [25]
  Tail flick latency: <2.6 s
Mus musculus [9]
  Temperature: -1.8 °C
Mus musculus [12]
  Spont activity: 49 Counts 10min-1

## CCCCCc1cc(O)c2c(c1)OC(C)(C)[C@@H]1CCC(C)=C[C@@H]21 [DRONABINOL]
Mus musculus [26]
  Immobility: <57%
Mus musculus [2]
  Tail flick latency: 0.6 s
Mus musculus [15]
  Tail flick latency: -0.2 s
Mus musculus [27]
  Immobility: 9%
Mus musculus [28]
  Spont activity: <7 Counts 10min-1
Mus musculus [6]
  Tail flick latency: <2.9 s
Mus musculus [7]
  Temperature: <-2.4 °C
Mus musculus [29]
  Temperature: <-5.1 °C
Mus musculus [30]
  Tail flick latency: <2.3 s
Mus musculus [31]
  Spont activity: <41 Counts 10min-1
Mus musculus [32]
  Tail flick latency: <2 s
Mus musculus [33]
  Spont activity: <33 Counts 10min-1
Mus musculus [34]
  Temperature: <-2.9 °C
Mus musculus [35]
  Temperature: -3.6 °C
Mus musculus [18]
  Tail flick latency: <4 s
Mus musculus [36]
  Spont activity: 46 Counts 10min-1
Mus musculus [37]
  Tail flick latency: <4.9 s
Mus musculus [19]
  Spont activity: 103 Counts 10min-1
Mus musculus [9]
  Temperature: -1.1 °C
Mus musculus [38]
  Tail flick latency: <1.6 s
Mus musculus [39]
  Spont activity: 70 Counts 10min-1
Mus musculus [40]
  Tail flick latency: <5.1 s
Mus musculus [41]
  Spont activity: <23 Counts 10min-1
Mus musculus [11]
  Immobility: 8%
Mus musculus [42]
  Temperature: -1 °C
Mus musculus [43]
  Temperature: -2.3 °C
Mus musculus [12]
  Spont activity: 54 Counts 10min-1
Mus musculus [20]
  Temperature: <-5.5 °C
Mus musculus [44]
  Immobility: <42%
Mus musculus [45]
  Immobility: <25%
Mus musculus [46]
  Spont activity: <30 Counts 10min-1
Mus musculus [22]
  Temperature: -2.2 °C
